Test results from ChEMBL document CHEMBL4689842, “EUbOPEN Chemogenomics Library wave 1” (2021).

Tested on: Fibroblast
Experiment: Multiplex assay against human fibroblast
Assay type: toxicity, cell-based
In short: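 Four dyes were applied at seeding to live cells: Hoechst33342, BioTracker Green Microtubule Cytoskeleton Dye, MitoTracker Red and Annexin V Alexa Fluor 680. Imaging after compound addition used a CQ1 microscope at 37°C and 5% CO2. CellPathfinder machine-learning gating then sorted cells into Hoechst high-intensity objects or normal cells, normal cells into healthy, pyknosed or fragmented nuclei, and pyknosed cells into mitotic or apoptotic, with tubulin, mitochondrial-mass and membrane-permeability phenotypes given as per cents of healthy-nucleus cells.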

[1] = 12 h, 1 µM, compound concentration 1 uM, replicate 1
[2] = 12 h, 1 µM, compound concentration 1 uM, replicate 2
[3] = 12 h, 10 µM, compound concentration 10 uM, replicate 1
[4] = 12 h, 10 µM, compound concentration 10 uM, replicate 2
[5] = 24 h, 1 µM, compound concentration 1 uM, replicate 1
[6] = 24 h, 1 µM, compound concentration 1 uM, replicate 2
[7] = 24 h, 10 µM, compound concentration 10 uM, replicate 1
[8] = 24 h, 10 µM, compound concentration 10 uM, replicate 2
[9] = 48 h, 1 µM, compound concentration 1 uM, replicate 1
[10] = 48 h, 1 µM, compound concentration 1 uM, replicate 2
[11] = 48 h, 10 µM, compound concentration 10 uM, replicate 1
[12] = 48 h, 10 µM, compound concentration 10 uM, replicate 2

## COc1cc2c(NC3CCN(C(C)C)CC3)nc(N3CCC(F)(F)CC3)nc2cc1OCCCN1CCCC1
[1]
  Population Apoptotic (%): 70%
  Population Fragmented Nuclei (%): 30%
  Population Healthy Nuclei (%): 48%
  Population Hoechst High Intensity Objects (%): 11%
  Population Membrane Permeable-Phenotype (%): 16%
  Population Mitochondria Different-Phenotype (%): 11%
  Population Mitotic Cells (%): 29%
  Population Normal (%): 88%
  Population Pyknosed Nuclei (%): 21%
  Population Tubulin-Different-Phenotype (%): 38%
  Total Cell Count: 127
[2]
  Population Apoptotic (%): 30%
  Population Fragmented Nuclei (%): 20%
  Population Healthy Nuclei (%): 67%
  Population Hoechst High Intensity Objects (%): 5%
  Population Membrane Permeable-Phenotype (%): 3%
  Population Mitochondria Different-Phenotype (%): 22%
  Population Mitotic Cells (%): 70%
  Population Normal (%): 94%
  Population Pyknosed Nuclei (%): 11%
  Population Tubulin-Different-Phenotype (%): 19%
  Total Cell Count: 105
[3]
  Population Apoptotic (%): 61%
  Population Fragmented Nuclei (%): 16%
  Population Healthy Nuclei (%): 47%
  Population Hoechst High Intensity Objects (%): 33%
  Population Membrane Permeable-Phenotype (%): 10%
  Population Mitochondria Different-Phenotype (%): 13%
  Population Mitotic Cells (%): 38%
  Population Normal (%): 66%
  Population Pyknosed Nuclei (%): 35%
  Population Tubulin-Different-Phenotype (%): 35%
  Total Cell Count: 239
[4]
  Population Apoptotic (%): 66%
  Population Fragmented Nuclei (%): 11%
  Population Healthy Nuclei (%): 76%
  Population Hoechst High Intensity Objects (%): 8%
  Population Membrane Permeable-Phenotype (%): 66%
  Population Mitochondria Different-Phenotype (%): 97%
  Population Mitotic Cells (%): 33%
  Population Normal (%): 91%
  Population Pyknosed Nuclei (%): 11%
  Population Tubulin-Different-Phenotype (%): 97%
  Total Cell Count: 89
[5]
  Population Apoptotic (%): 65%
  Population Fragmented Nuclei (%): 35%
  Population Healthy Nuclei (%): 47%
  Population Hoechst High Intensity Objects (%): 20%
  Population Membrane Permeable-Phenotype (%): 15%
  Population Mitochondria Different-Phenotype (%): 4%
  Population Mitotic Cells (%): 34%
  Population Normal (%): 79%
  Population Pyknosed Nuclei (%): 17%
  Population Tubulin-Different-Phenotype (%): 34%
  Total Cell Count: 167
[6]
  Population Apoptotic (%): 29%
  Population Fragmented Nuclei (%): 14%
  Population Healthy Nuclei (%): 68%
  Population Hoechst High Intensity Objects (%): 8%
  Population Membrane Permeable-Phenotype (%): 2%
  Population Mitochondria Different-Phenotype (%): 7%
  Population Mitotic Cells (%): 70%
  Population Normal (%): 91%
  Population Pyknosed Nuclei (%): 16%
  Population Tubulin-Different-Phenotype (%): 12%
  Total Cell Count: 113
[7]
  Population Apoptotic (%): 63%
  Population Fragmented Nuclei (%): 22%
  Population Healthy Nuclei (%): 42%
  Population Hoechst High Intensity Objects (%): 37%
  Population Membrane Permeable-Phenotype (%): 4%
  Population Mitochondria Different-Phenotype (%): 9%
  Population Mitotic Cells (%): 36%
  Population Normal (%): 62%
  Population Pyknosed Nuclei (%): 35%
  Population Tubulin-Different-Phenotype (%): 43%
  Total Cell Count: 271
[8]
  Population Apoptotic (%): 90%
  Population Fragmented Nuclei (%): 18%
  Population Healthy Nuclei (%): 59%
  Population Hoechst High Intensity Objects (%): 7%
  Population Membrane Permeable-Phenotype (%): 82%
  Population Mitochondria Different-Phenotype (%): 100%
  Population Mitotic Cells (%): 9%
  Population Normal (%): 92%
  Population Pyknosed Nuclei (%): 22%
  Population Tubulin-Different-Phenotype (%): 96%
  Total Cell Count: 112
[9]
  Population Apoptotic (%): 52%
  Population Fragmented Nuclei (%): 44%
  Population Healthy Nuclei (%): 43%
  Population Hoechst High Intensity Objects (%): 26%
  Population Membrane Permeable-Phenotype (%): 12%
  Population Mitochondria Different-Phenotype (%): 2%
  Population Mitotic Cells (%): 47%
  Population Normal (%): 73%
  Population Pyknosed Nuclei (%): 12%
  Population Tubulin-Different-Phenotype (%): 29%
  Total Cell Count: 231
[10]
  Population Apoptotic (%): 69%
  Population Fragmented Nuclei (%): 47%
  Population Healthy Nuclei (%): 44%
  Population Hoechst High Intensity Objects (%): 34%
  Population Membrane Permeable-Phenotype (%): 6%
  Population Mitochondria Different-Phenotype (%): 0%
  Population Mitotic Cells (%): 30%
  Population Normal (%): 65%
  Population Pyknosed Nuclei (%): 7%
  Population Tubulin-Different-Phenotype (%): 20%
  Total Cell Count: 249
[11]
  Population Apoptotic (%): 37%
  Population Fragmented Nuclei (%): 19%
  Population Healthy Nuclei (%): 45%
  Population Hoechst High Intensity Objects (%): 41%
  Population Membrane Permeable-Phenotype (%): 6%
  Population Mitochondria Different-Phenotype (%): 5%
  Population Mitotic Cells (%): 62%
  Population Normal (%): 58%
  Population Pyknosed Nuclei (%): 35%
  Population Tubulin-Different-Phenotype (%): 32%
  Total Cell Count: 362
[12]
  Population Apoptotic (%): 23%
  Population Fragmented Nuclei (%): 22%
  Population Hoechst High Intensity Objects (%): 47%
  Population Membrane Permeable-Phenotype (%): 4%
  Population Mitochondria Different-Phenotype (%): 0%
  Population Mitotic Cells (%): 76%
  Population Normal (%): 52%
  Population Pyknosed Nuclei (%): 32%
  Population Tubulin-Different-Phenotype (%): 34%
  Total Cell Count: 426

## CN(C)C/C=C/C(=O)Nc1cc2c(Nc3ccc(F)c(Cl)c3)ncnc2cc1O[C@H]1CCOC1.O=C(O)/C=C\C(=O)O.O=C(O)/C=C\C(=O)O [AFATINIB DIMALEATE]
[1]
  Population Apoptotic (%): 66%
  Population Fragmented Nuclei (%): 30%
  Population Healthy Nuclei (%): 53%
  Population Hoechst High Intensity Objects (%): 13%
  Population Membrane Permeable-Phenotype (%): 13%
  Population Mitochondria Different-Phenotype (%): 3%
  Population Mitotic Cells (%): 33%
  Population Normal (%): 86%
  Population Pyknosed Nuclei (%): 16%
  Population Tubulin-Different-Phenotype (%): 10%
  Total Cell Count: 234
[2]
  Population Apoptotic (%): 45%
  Population Fragmented Nuclei (%): 60%
  Population Healthy Nuclei (%): 21%
  Population Hoechst High Intensity Objects (%): 38%
  Population Membrane Permeable-Phenotype (%): 7%
  Population Mitochondria Different-Phenotype (%): 30%
  Population Mitotic Cells (%): 54%
  Population Normal (%): 61%
  Population Pyknosed Nuclei (%): 18%
  Population Tubulin-Different-Phenotype (%): 15%
  Total Cell Count: 99
[3]
  Population Apoptotic (%): 58%
  Population Fragmented Nuclei (%): 27%
  Population Healthy Nuclei (%): 50%
  Population Hoechst High Intensity Objects (%): 24%
  Population Membrane Permeable-Phenotype (%): 18%
  Population Mitochondria Different-Phenotype (%): 12%
  Population Mitotic Cells (%): 41%
  Population Normal (%): 75%
  Population Pyknosed Nuclei (%): 22%
  Population Tubulin-Different-Phenotype (%): 68%
  Total Cell Count: 247
[4]
  Population Apoptotic (%): 22%
  Population Fragmented Nuclei (%): 33%
  Population Healthy Nuclei (%): 52%
  Population Hoechst High Intensity Objects (%): 34%
  Population Membrane Permeable-Phenotype (%): 16%
  Population Mitochondria Different-Phenotype (%): 13%
  Population Mitotic Cells (%): 77%
  Population Normal (%): 65%
  Population Pyknosed Nuclei (%): 13%
  Population Tubulin-Different-Phenotype (%): 91%
  Total Cell Count: 104
[5]
  Population Apoptotic (%): 72%
  Population Fragmented Nuclei (%): 35%
  Population Healthy Nuclei (%): 53%
  Population Hoechst High Intensity Objects (%): 18%
  Population Membrane Permeable-Phenotype (%): 5%
  Population Mitochondria Different-Phenotype (%): 7%
  Population Mitotic Cells (%): 27%
  Population Normal (%): 81%
  Population Pyknosed Nuclei (%): 10%
  Population Tubulin-Different-Phenotype (%): 13%
  Total Cell Count: 247
[6]
  Population Apoptotic (%): 50%
  Population Fragmented Nuclei (%): 54%
  Population Healthy Nuclei (%): 28%
  Population Hoechst High Intensity Objects (%): 34%
  Population Membrane Permeable-Phenotype (%): 0%
  Population Mitochondria Different-Phenotype (%): 6%
  Population Mitotic Cells (%): 50%
  Population Normal (%): 65%
  Population Pyknosed Nuclei (%): 17%
  Population Tubulin-Different-Phenotype (%): 12%
  Total Cell Count: 87
[7]
  Population Apoptotic (%): 57%
  Population Fragmented Nuclei (%): 29%
  Population Healthy Nuclei (%): 54%
  Population Hoechst High Intensity Objects (%): 38%
  Population Membrane Permeable-Phenotype (%): 19%
  Population Mitochondria Different-Phenotype (%): 21%
  Population Mitotic Cells (%): 42%
  Population Normal (%): 61%
  Population Pyknosed Nuclei (%): 15%
  Population Tubulin-Different-Phenotype (%): 61%
[8]
  Population Apoptotic (%): 66%
  Population Fragmented Nuclei (%): 49%
  Population Healthy Nuclei (%): 36%
  Population Hoechst High Intensity Objects (%): 35%
  Population Membrane Permeable-Phenotype (%): 34%
  Population Mitochondria Different-Phenotype (%): 26%
  Population Mitotic Cells (%): 33%
  Population Normal (%): 64%
  Population Pyknosed Nuclei (%): 14%
  Population Tubulin-Different-Phenotype (%): 82%
  Total Cell Count: 98
